From ChEMBL document CHEMBL2429814 (J Med Chem, 2013)
pEC50, pIC50: −log10 of the molar value. Each block holds one compound with its values, some of them ahead of it. Active and inactive are the calls of the source. The rule behind the calls is not given here.

Experiments:
[1] = molecular target: T1, Metabotropic glutamate receptor 5 (Rattus norvegicus, UniProt P31424); experiment: Positive allosteric modulation of rat mGluR5
[2] = molecular target: T2, Metabotropic glutamate receptor 5 (Homo sapiens, UniProt P41594); experiment: Positive allosteric modulation of mGluR5 (unknown origin)
Target sequence in this assay (P41594 whole entry): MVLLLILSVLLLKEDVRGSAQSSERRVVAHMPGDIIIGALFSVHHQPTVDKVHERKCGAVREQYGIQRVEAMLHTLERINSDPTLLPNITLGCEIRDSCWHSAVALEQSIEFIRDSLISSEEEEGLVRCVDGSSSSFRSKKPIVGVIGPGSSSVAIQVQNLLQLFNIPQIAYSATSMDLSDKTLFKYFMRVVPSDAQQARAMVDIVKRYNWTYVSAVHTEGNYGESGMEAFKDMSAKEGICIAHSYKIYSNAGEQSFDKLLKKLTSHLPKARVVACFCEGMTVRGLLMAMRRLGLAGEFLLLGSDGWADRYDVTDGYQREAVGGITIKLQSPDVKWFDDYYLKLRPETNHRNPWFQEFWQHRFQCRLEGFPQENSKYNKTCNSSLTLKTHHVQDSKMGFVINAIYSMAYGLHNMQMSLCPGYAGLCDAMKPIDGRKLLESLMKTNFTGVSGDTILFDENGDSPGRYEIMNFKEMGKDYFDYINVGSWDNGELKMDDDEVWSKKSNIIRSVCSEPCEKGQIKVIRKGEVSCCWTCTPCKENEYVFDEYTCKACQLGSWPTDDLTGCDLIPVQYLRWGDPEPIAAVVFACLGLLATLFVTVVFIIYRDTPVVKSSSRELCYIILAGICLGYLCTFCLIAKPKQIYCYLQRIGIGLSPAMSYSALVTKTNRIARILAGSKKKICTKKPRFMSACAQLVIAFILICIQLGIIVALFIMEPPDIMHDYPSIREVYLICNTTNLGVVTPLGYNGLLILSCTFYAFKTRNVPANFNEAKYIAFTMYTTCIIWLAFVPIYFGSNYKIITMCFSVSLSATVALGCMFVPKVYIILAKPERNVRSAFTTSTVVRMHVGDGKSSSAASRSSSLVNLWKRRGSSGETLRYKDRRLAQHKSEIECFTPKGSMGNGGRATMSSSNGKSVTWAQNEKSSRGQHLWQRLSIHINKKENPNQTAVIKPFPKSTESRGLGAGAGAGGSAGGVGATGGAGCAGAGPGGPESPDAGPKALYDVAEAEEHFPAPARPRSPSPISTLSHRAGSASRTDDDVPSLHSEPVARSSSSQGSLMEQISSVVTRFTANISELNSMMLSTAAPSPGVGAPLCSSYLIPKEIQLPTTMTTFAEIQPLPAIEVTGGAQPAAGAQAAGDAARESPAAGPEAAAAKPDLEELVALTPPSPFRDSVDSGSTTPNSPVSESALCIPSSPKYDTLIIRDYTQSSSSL

[3] = molecular target: T1, Metabotropic glutamate receptor 5; experiment: Agonist activity at mGlu5R in CA3 pyramidal neurons Sprague-Dawley rat hippocampus assessed as effect on amplitude relative to control; assay type: tissue-based
[4] = molecular target: T1, Metabotropic glutamate receptor 5; experiment: Agonist activity at mGlu5R in CA3 pyramidal neurons Sprague-Dawley rat hippocampus assessed as effect on intervent interval relative to control; assay type: tissue-based
Outline: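 Male Sprague-Dawley rats aged 24–30 days; hippocampal slices equilibrated 5–10 min at 30–32°C in a submersion chamber. Recording electrode in the CA3 pyramidal cell body layer. Compound diluted in DMSO and bath-perfused. Spontaneous epileptiform events recorded as field potentials, with inter-event interval normalized to baseline.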

[5] = molecular target: T3, Cytochrome P450 1A2 (Homo sapiens, UniProt P05177); experiment: Inhibition of human CYP1A2; assay type: ADME
T3 sequence (P05177 whole entry): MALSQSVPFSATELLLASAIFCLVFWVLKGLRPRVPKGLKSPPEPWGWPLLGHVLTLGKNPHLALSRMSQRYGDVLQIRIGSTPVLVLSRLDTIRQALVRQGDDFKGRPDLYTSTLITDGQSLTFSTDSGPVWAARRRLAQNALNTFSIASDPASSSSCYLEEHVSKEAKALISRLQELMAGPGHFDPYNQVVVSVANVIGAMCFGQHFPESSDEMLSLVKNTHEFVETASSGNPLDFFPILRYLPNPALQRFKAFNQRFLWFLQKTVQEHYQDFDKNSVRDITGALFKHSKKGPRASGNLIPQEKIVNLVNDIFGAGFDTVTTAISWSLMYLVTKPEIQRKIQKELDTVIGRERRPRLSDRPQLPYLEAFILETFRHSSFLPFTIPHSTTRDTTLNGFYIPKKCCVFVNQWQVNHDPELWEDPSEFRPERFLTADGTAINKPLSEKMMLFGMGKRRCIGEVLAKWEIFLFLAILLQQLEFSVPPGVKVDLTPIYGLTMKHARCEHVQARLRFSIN
Outline: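 Inhibition of the human CYP1A2 isoform measured in human liver microsomes; reported as IC50.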

[6] = molecular target: Cytochrome P450 2D6 (Homo sapiens, UniProt P10635); experiment: Inhibition of human CYP2D6; assay type: ADME
Sequence of Cytochrome P450 2D6 (P10635 whole entry, canonical isoform): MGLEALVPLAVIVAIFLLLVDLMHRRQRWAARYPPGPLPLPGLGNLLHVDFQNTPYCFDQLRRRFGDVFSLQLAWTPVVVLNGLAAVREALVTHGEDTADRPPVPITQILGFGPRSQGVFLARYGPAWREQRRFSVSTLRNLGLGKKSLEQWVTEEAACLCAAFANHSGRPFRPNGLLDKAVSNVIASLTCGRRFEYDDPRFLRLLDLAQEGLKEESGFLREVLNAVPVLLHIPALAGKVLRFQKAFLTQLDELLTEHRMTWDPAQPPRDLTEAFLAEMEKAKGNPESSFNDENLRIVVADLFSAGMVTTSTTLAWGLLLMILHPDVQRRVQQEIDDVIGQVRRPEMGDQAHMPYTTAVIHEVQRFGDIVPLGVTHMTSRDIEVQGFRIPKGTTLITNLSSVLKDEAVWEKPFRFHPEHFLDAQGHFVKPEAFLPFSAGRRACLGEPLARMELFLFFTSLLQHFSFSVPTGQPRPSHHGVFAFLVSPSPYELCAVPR
Outline: (§1)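 Inhibition of individual human CYP isoforms (2C9, 2D6, 3A4) measured in human liver microsomes; IC50 values reported.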

[7] = molecular target: Cytochrome P450 2C9 (Homo sapiens, UniProt P11712); experiment: Inhibition of human CYP2C9; assay type: ADME; outline: as §1
[8] = test system: Brain; experiment: Fraction unbound in rat brain; assay type: ADME, tissue-based
Outline: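 Binding to rat brain homogenate used to derive fraction unbound in brain.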

[9] = test system: Plasma; experiment: Fraction unbound in rat plasma by equilibrium dialysis method; assay type: ADME, cell-free
Outline: (§2)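 Plasma protein binding measured by equilibrium dialysis in human or rat plasma; reported as percent unbound.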

[10] = test system: Plasma; experiment: Fraction unbound in human plasma by equilibrium dialysis method; assay type: ADME, cell-free; outline: as §2
[11] = molecular target: Metabotropic glutamate receptor 8 (Rattus norvegicus) (UniProt P70579); experiment: Potentiation of rat mGluR8 receptor stably expressed in HEK293-GIRK cells assessed as fold shift in glutamate concentration response curve at 10 uM by C2+ mobilization assay relative to control; assay type: cell-based; details: in the assay text read “thallium flux assay” for “C2+ mobilization assay”
Outline: (§3)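 HEK293-GIRK cells expressing the rat mGlu subtype were plated at 15,000 cells/well. Compound at 10 µM, or vehicle, was added, then 140 s later a concentration-response curve of glutamate (L-AP4 for mGlu7) in thallium buffer containing 12 mM thallium sulfate. Thallium flux through GIRK channels was read by fluorescence, and the fold shift of the agonist curve was derived.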

[12] = molecular target: Metabotropic glutamate receptor 7 (Rattus norvegicus) (UniProt P35400); experiment: Potentiation of rat mGluR7 receptor stably expressed in HEK293-GIRK cells assessed as fold shift in […] concentration response curve at 10 uM by […] relative to control; assay type: cell-based; outline: as §3
[13] = molecular target: Metabotropic glutamate receptor 6 (Rattus norvegicus) (UniProt P35349); experiment: Potentiation of rat mGluR6 receptor stably expressed in HEK293-GIRK cells assessed as fold shift in glutamate concentration response curve at 10 uM by C2+ mobilization assay relative to control; assay type: cell-based; details: in the assay text read “thallium flux assay” for “C2+ mobilization assay”; outline: as §3
[14] = molecular target: Metabotropic glutamate receptor 4 (Rattus norvegicus) (UniProt P31423); experiment: Potentiation of rat mGluR4 receptor stably expressed in HEK293-GIRK cells assessed as fold shift in glutamate concentration response curve at 10 uM by C2+ mobilization assay relative to control; assay type: cell-based; details: in the assay text read “thallium flux assay” for “C2+ mobilization assay”; outline: as §3
[15] = molecular target: Metabotropic glutamate receptor 3 (Rattus norvegicus) (UniProt P31422); experiment: Potentiation of rat mGluR3 receptor stably expressed in HEK293-GIRK cells assessed as fold shift in glutamate concentration response curve at 10 uM by C2+ mobilization assay relative to control; assay type: cell-based; details: in the assay text read “thallium flux assay” for “C2+ mobilization assay”; outline: as §3
[16] = molecular target: Metabotropic glutamate receptor 2 (Rattus norvegicus) (UniProt P31421); experiment: Potentiation of rat mGluR2 receptor stably expressed in HEK293-GIRK cells assessed as fold shift in glutamate concentration response curve at 10 uM by C2+ mobilization assay relative to control; assay type: cell-based; details: in the assay text read “thallium flux assay” for “C2+ mobilization assay”; outline: as §3
Sequence of Metabotropic glutamate receptor 2 (Rattus norvegicus) (P31421 19-872 limits assumed): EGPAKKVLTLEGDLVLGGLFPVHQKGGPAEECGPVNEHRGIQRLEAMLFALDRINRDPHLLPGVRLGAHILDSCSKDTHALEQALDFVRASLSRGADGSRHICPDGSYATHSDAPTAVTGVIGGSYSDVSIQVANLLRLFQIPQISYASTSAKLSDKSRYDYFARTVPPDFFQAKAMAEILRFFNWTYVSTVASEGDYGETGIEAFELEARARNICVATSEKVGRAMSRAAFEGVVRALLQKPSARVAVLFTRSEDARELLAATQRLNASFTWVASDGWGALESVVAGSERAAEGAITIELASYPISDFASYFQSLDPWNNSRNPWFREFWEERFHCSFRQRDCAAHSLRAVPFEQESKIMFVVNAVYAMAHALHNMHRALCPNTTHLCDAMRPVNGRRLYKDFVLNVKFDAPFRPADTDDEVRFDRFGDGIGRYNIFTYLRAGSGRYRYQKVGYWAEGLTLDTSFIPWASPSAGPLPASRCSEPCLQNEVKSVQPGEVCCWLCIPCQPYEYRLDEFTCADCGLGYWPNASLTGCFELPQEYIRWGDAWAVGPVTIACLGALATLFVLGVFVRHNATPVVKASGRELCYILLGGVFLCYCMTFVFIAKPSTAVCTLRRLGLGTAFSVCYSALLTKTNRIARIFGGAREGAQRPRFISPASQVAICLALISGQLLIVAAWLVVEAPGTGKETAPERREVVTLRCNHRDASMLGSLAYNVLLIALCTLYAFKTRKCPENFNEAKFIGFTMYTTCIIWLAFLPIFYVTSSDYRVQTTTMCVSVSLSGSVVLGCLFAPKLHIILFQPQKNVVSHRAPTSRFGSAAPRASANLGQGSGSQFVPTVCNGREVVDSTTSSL

[17] = molecular target: Metabotropic glutamate receptor 1 (Rattus norvegicus) (UniProt P23385); experiment: Potentiation of rat mGluR1 receptor stably expressed in HEK293 cells assessed as fold shift in glutamate concentration response curve at 10 uM by […] mobilization assay relative to control; assay type: cell-based
Outline: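 HEK293 cells stably expressing rat mGlu1 were plated at 20,000 cells/well and loaded with Fluo-4AM. Compound at 10 µM final, or vehicle, was added, then a glutamate concentration-response curve 140 s later. Calcium flux was measured as fluorescence increase, and the fold shift of the glutamate curve was derived.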

[18] = Agonist activity at rat mGluR5 S808A mutant stably expressed in HEK293 cells assessed as increase in intracellular calcium level at 1 to 100 uM by Fluo-4AM dye-based fluorescence assay; assay type: cell-based; details: hek293, 100 µM
[19] = molecular target: T1, Metabotropic glutamate receptor 5; experiment: Agonist activity at mGlu5R in SC-CA1 synapse of Sprague-Dawley rat hippocampus assessed as induction of long-term depression at 10 uM measured 55 mins post compound washout; assay type: tissue-based
Outline: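 Male Sprague-Dawley rats aged 30–40 days; hippocampal slices at 30–32°C. Bipolar stimulation of Schaffer collaterals near the CA3-CA1 border, recording in CA1 stratum radiatum, baseline intensity 50–60% of maximum. Compound in DMSO, bath-perfused. fEPSP slopes averaged over three sequential responses and normalized to the pre-drug baseline.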

[20] = Agonist activity at rat mGluR5 T780A mutant stably expressed in HEK293 cells assessed as increase in intracellular calcium level at 1 to 100 uM by Fluo-4AM dye-based fluorescence assay; assay type: cell-based; details: hek293, 100 µM
[21] = molecular target: Metabotropic glutamate receptor 5 (Rattus norvegicus) (UniProt P31424); experiment: Positive allosteric modulation of rat mGluR5 stably expressed in HEK293 cells assessed as increase in intracellular calcium level by Fluo-4AM dye-based fluorescence assay relative to glutamate; assay type: functional, cell-based
Sequence of Metabotropic glutamate receptor 5 (Rattus norvegicus) (P31424 21-1203 limits assumed): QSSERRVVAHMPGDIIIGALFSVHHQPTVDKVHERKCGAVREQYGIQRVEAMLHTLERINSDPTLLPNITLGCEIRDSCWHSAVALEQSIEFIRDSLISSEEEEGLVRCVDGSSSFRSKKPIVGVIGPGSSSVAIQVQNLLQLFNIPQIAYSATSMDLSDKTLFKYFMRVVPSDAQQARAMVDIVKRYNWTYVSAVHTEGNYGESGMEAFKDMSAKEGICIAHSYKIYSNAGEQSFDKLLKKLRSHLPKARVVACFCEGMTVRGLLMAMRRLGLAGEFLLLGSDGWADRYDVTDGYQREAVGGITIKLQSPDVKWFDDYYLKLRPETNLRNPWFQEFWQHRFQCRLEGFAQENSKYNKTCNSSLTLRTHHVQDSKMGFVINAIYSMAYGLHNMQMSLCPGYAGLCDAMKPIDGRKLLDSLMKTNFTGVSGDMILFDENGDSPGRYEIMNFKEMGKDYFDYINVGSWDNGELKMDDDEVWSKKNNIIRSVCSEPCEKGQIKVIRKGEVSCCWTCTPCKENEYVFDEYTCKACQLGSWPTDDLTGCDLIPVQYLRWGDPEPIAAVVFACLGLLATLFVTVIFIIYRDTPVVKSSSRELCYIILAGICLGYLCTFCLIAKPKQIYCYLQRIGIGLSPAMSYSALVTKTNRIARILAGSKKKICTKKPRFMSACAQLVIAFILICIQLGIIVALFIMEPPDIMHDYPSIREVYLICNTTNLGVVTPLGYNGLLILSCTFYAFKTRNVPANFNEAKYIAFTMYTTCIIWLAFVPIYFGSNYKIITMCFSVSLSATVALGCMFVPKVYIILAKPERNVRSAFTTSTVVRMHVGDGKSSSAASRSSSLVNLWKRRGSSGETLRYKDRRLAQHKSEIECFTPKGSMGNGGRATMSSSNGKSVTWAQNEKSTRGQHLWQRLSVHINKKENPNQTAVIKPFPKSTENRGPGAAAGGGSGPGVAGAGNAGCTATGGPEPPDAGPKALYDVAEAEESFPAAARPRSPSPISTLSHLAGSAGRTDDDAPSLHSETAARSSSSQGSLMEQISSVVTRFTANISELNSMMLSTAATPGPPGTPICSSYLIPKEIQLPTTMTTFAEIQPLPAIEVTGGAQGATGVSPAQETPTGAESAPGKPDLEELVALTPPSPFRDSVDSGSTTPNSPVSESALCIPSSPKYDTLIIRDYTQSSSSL

[22] = molecular target: T2, Metabotropic glutamate receptor 5; experiment: Positive allosteric modulation of mGluR5 (unknown origin) at 10 uM relative to glutamate
Outline: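 HEK293 cells stably expressing rat mGlu5 (low receptor expression line) were plated overnight at 37°C/5% CO2 and loaded with Fluo-4AM for 50 min at 37°C in HBSS with 20 mM HEPES and 2.5 mM probenecid, pH 7.4. PAM (10 µM) or vehicle was added, then a glutamate concentration-response curve 140 s later. Read-out was calcium fluorescence, reported as glutamate fold-shift, three independent runs in triplicate.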

[23] = molecular target: Metabotropic glutamate receptor 5 (Rattus norvegicus) (UniProt P31424); experiment: Positive allosteric modulation of mGluR5 in rat cortical neurons at 3 uM relative to DHPG
[24] = molecular target: T2, Metabotropic glutamate receptor 5; experiment: Positive allosteric modulation of human mGluR5
Target sequence in this assay (P41594 whole entry): as the sequence (P41594 whole entry) above

[25] = molecular target: T1, Metabotropic glutamate receptor 5; experiment: Positive allosteric modulation of rat mGluR5 stably expressed in HEK293 cells assessed as Ca2+ flux by FLIPR assay; assay type: functional, cell-based
[26] = molecular target: T2, Metabotropic glutamate receptor 5; experiment: Positive allosteric modulation of human mGluR5 stably expressed in HEK293 cells assessed as Ca2+ flux by FLIPR assay
Target sequence in this assay (P41594 whole entry): as above

[27] = Plasma protein binding in rat; assay type: ADME, cell-free
Outline: (§4)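 Fraction unbound measured by equilibrium dialysis in human or rat plasma.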

[28] = Plasma protein binding in human; assay type: ADME, cell-free; outline: as §4
[29] = molecular target: T1, Metabotropic glutamate receptor 5; experiment: Agonist activity at rat mGluR5 stably expressed in HEK293 cells assessed as increase in intracellular calcium level by Fluo-4AM dye-based fluorescence assay relative to glutamate; assay type: cell-based; details: read-out: Efficacy
Outline: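 HEK293 cells stably expressing rat mGlu5 (low receptor density), 15,000 cells/well, grown overnight, then loaded with Fluo-4AM for 50 min at 37°C in HBSS/20 mM HEPES/2.5 mM probenecid, pH 7.4. Triple-add protocol: compound, then glutamate EC20 140 s later, then EC80 60 s later. Fluorescence read over time. At least three independent runs in duplicate or triplicate; response given as % of glutamate maximum.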

[30] = molecular target: T1, Metabotropic glutamate receptor 5; experiment: Agonist activity at rat mGluR5 stably expressed in HEK293 cells assessed as increase in intracellular calcium level by Fluo-4AM dye-based fluorescence assay; assay type: cell-based; details: read-out: EC50
Outline: (§5)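 HEK293 cells stably expressing rat mGlu5 (low receptor density line), 15,000 cells/well, grown overnight at 37°C/5% CO2. Loaded with Fluo-4AM for 50 min at 37°C in HBSS with 20 mM HEPES, 2.5 mM probenecid, pH 7.4. Triple add: compound, then EC20 glutamate 140 s later, then EC80 glutamate 60 s later. Calcium fluorescence read over time. Values are means of ≥3 independent experiments run in duplicate or triplicate.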

[31] = molecular target: T1, Metabotropic glutamate receptor 5; experiment: Positive allosteric modulation of rat mGluR5 stably expressed in HEK293 cells assessed as increase in intracellular calcium level by Fluo-4AM dye-based fluorescence assay; assay type: functional, cell-based; details: read-out: EC50; outline: as §5

T1 sequence (P31424 whole entry): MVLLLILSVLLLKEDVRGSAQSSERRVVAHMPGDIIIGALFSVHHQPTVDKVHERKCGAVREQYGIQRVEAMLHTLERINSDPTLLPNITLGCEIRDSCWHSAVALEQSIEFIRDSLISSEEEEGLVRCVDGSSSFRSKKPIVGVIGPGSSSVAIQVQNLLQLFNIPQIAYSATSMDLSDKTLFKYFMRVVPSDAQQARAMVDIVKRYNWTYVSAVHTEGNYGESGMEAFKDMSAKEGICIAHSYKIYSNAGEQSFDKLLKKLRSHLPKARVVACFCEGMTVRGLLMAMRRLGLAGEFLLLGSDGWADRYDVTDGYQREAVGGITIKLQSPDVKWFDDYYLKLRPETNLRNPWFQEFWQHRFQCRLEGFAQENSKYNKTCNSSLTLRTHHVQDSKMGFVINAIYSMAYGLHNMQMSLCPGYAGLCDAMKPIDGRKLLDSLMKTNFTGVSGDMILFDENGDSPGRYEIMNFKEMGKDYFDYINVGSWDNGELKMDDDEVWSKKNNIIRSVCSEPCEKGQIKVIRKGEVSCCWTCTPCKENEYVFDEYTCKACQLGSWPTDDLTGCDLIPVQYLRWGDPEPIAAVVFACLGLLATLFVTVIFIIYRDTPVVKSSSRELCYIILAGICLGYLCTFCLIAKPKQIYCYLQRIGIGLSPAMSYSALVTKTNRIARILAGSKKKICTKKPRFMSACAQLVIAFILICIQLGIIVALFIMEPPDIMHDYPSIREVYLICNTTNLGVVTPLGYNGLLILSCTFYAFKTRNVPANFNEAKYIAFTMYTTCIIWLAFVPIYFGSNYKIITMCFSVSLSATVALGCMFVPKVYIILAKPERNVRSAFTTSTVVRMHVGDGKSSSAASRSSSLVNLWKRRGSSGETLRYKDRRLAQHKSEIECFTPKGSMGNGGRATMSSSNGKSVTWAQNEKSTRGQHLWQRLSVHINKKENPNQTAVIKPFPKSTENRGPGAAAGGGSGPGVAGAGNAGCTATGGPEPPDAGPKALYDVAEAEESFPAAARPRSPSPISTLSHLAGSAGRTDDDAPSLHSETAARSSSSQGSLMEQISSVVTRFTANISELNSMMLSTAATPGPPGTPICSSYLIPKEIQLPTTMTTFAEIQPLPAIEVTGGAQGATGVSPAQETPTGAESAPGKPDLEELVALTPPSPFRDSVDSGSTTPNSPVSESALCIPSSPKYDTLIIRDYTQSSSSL

SMILES: Fc1cccc(/C=N/N=C/c2cccc(F)c2)c1
pEC50 [2]: 5.59

SMILES: CC1(NC(=O)c2ccc(C#Cc3cccc(F)c3)cn2)COC1
Activity [3]: 101.2%
Activity [4]: 127.9%
pIC50 [5]: 5.28
pIC50 [6]: < 4.52
pIC50 [7]: < 4.52
Fu [8]: 1.6%
Fu [9]: 3.6%
Fu [10]: 3.5%
Activity [11]: inactive
Activity [12]: inactive
Activity [13]: inactive
Activity [14]: inactive
Activity [15]: inactive
Activity [16]: inactive
Activity [17]: inactive
Activity [18]: Active
Activity [19]: 100.3%
Activity [20]: Not Active
Efficacy [21]: 45.5%

SMILES: O=C1c2ccc(F)cc2CCC2CC[C@@H](c3noc(-c4ccc(F)cn4)n3)CN12 (stereo partly specified)
fold change (FC) [22]: 6

SMILES: CC(C)(C)c1nnc2n1CC[C@H](c1nc(-c3ccc(F)cc3)no1)C2
fold change (FC) [23]: 2.8
pEC50 [1]: 7.38
pEC50 [24]: 7.28

SMILES: C[C@@H](NC(=O)c1ccc(C#Cc2cccc(F)c2)cn1)C(C)(C)O
fraction unbound [27]: 0.028
fraction unbound [28]: 0.027
Activity [20]: Not Active
Emax [29]: 37.1%
pEC50 [30]: 6.04
Efficacy [21]: 63.5%
pEC50 [31]: 8.31
pEC50 [1]: 8.82

Further lines, results first:

pEC50 [1]: 6.70
SMILES: O=C(c1ccc(C#Cc2cccc(F)c2)nc1)N1CCC(O)CC1

pEC50 [1]: 7.77
SMILES: O=C(N[C@H]1C[C@H](O)C1)c1ccc(C#Cc2cccc(F)c2)cn1

pEC50 [25]: 7.26
pEC50 [26]: 6.80
SMILES: O=C(c1ccc(F)cc1)N1CCC[C@H](c2nc(-c3ccc(F)cc3)no2)C1
